The species named for experiment [1] is Cavia porcellus. Kind of experiment: Evaluated for its ability to inhibit the electrically evoked contraction of the guinea pig ileum(GPI). The experiment is classed as functional. The essentials:
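Strips of guinea pig ileum longitudinal muscle–myenteric plexus were electrically stimulated and inhibition of contraction was recorded. IC50 and its standard error came from fitting mean data to the Hill equation by nonlinear least squares. Selected analogues were retested with 1000 nM CTAP as mu antagonist to look for a shift.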

In experiment [2] the target is Kappa-type opioid receptor (Cavia porcellus, UniProt P41144). Kind of experiment: Inhibition of binding [3H][…] at Opioid receptor kappa 1 of guinea pig brain membrane (GPB) homogenates. In a few lines: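 Whole-brain membranes from adult male guinea pigs (200–400 g) were used. Mean ± SEM of three or more independent measurements.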
A short description of experiment [3]: Ratio between IC50 of GPI and GPB. The experiment is classed as functional.
The next experiment has as its target Mu-type opioid receptor (Cavia porcellus, UniProt P97266). Kind of experiment: Inhibition of binding [3H]DAMGO at Opioid receptor mu 1 of guinea pig brain membrane (GPB) homogenates. In a few lines:
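Membranes from whole brains of adult male guinea pigs (200–400 g). Displacement of [3H]DAMGO at 1.0 nM for mu sites, with 180 min incubation. Values come from at least three independent measurements and are given as mean ± SEM.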

In experiment [4] the test system is Opioid receptors delta & kappa (Cavia porcellus). Description: Selectivity ratio between delta and kappa opioid receptor from guinea pig brain homogenate.
The subject of experiment [5] is Opioid receptors mu & kappa (Cavia porcellus). Kind of experiment: Selectivity ratio between mu and kappa opioid receptor from guinea pig brain homogenate.
Experiment [6] is filed under the species Cavia porcellus. Description: Ability to inhibit the electrically evoked contraction of the guinea pig ileum(GPI)at concentration of 30 uM. The class given is functional.
The species entered for experiment [7] is Cavia porcellus. Kind of experiment: Ability to inhibit the electrically evoked contraction of the guinea pig ileum(GPI).at concentration of 60 uM. The class given is functional.
For experiment [8], the species on record is Cavia porcellus. Description: Compound was evaluated for its ability to inhibit the electrically evoked contraction of the guinea pig ileum(GPI).at concentration of 60 uM. The class given is functional.
Experiment [9] deals with Delta-type opioid receptor (Mus musculus) (UniProt P32300). Kind of experiment: Agonistic activity towards Opioid receptor delta 1 was determined by evaluating the inhibitory activity towards electrically stimulated mouse vas deferens. The conditions noted are these: concentration not given here.
The species entered for experiment [10] is Cavia porcellus. Description: Ability to inhibit the electrically evoked contraction of the guinea pig ileum(GPI).at concentration of 30 uM. The experiment is classed as functional.

SMILES strings stand for the structures.

Sequence of Kappa-type opioid receptor (P41144 whole entry): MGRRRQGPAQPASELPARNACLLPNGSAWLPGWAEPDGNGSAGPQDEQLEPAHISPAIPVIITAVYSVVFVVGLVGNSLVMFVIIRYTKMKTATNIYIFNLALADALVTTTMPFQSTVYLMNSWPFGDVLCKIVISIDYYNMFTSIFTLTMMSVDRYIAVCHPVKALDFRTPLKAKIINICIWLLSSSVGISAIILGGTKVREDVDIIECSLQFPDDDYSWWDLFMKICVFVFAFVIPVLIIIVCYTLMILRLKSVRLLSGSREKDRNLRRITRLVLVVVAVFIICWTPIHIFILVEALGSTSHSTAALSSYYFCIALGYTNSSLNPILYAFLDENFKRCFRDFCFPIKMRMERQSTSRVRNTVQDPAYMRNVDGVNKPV
Sequence of Mu-type opioid receptor (P97266 whole entry): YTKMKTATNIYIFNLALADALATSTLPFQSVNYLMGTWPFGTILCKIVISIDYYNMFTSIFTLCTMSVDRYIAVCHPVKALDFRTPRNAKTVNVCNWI
Sequence of Delta-type opioid receptor (Mus musculus) (P32300 whole entry, looked up): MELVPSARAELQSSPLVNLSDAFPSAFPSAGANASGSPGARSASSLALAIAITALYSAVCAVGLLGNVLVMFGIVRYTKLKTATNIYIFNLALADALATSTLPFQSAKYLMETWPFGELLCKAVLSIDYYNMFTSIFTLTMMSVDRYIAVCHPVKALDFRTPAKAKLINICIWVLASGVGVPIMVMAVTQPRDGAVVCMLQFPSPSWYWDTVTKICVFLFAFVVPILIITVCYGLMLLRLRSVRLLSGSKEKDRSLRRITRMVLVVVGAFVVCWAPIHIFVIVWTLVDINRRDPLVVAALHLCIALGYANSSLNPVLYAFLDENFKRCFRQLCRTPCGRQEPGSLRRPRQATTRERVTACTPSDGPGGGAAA

One may read the IC50 as the point on the concentration scale where inhibition reaches its midpoint. A lower IC50 goes with greater potency in that assay. On to `CC[C@H](C)[C@H](NC(=O)[C@H](CCCN=C(N)N)NC(=O)[C@H](CCCN=C(N)N)NC(=O)[C@H](CC(C)C)NC(=O)[C@H](Cc1ccccc1)NC(=O)[C@H](Cc1ccc(O)cc1)NC(=O)CNC(=O)[C@@H](N)Cc1ccc(O)cc1)C(=O)N[C@@H](CCCN=C(N)N)C(=O)N1CCC[C@H]1C(=O)N[C@@H](CCCCN)C(N)=O`, for which the concentration for half-maximal inhibition (IC50) in the experiment filed under Cavia porcellus [1] worked out at 0.22 µM; in experiment [2], 0.0089 µM; on Mu-type opioid receptor, 0.29 µM. Besides, the Ratio in experiment [3] came to 25.
On to `CC[C@H](C)[C@H](NC(=O)[C@H](CCCNC(=N)N)NC(=O)[C@H](CCCNC(=N)N)NC(=O)[C@H](CC(C)C)NC(=O)[C@H](Cc1ccccc1)NC(=O)[C@@H](CCCCN)NC(=O)CNC(=O)[C@@H](N)Cc1ccc(O)cc1)C(=O)N[C@@H](CCCNC(=N)N)C(=O)N1CCC[C@H]1C(=O)N[C@@H](CCCCN)C(N)=O`, for which the results for the half-maximal inhibitory concentration (IC50) (in [2]; at Mu-type opioid receptor) were 0.38 µM and 1.9 µM, respectively.
In the experiment filed under Cavia porcellus [1], `CC[C@H](C)[C@H](NC(=O)[C@H](CCCN=C(N)N)NC(=O)[C@H](CCCN=C(N)N)NC(=O)[C@H](CC(C)C)NC(=O)[C@H](Cc1ccccc1)NC(=O)CNC(=O)CNC(=O)[C@@H](N)Cc1ccc(O)cc1)C(=O)N[C@@H](CCCN=C(N)N)C(=O)N1CCC[C@H]1C(=O)N[C@@H](CCCCN)C(N)=O` yielded an IC50 of 0.001 µM.
On to `CC[C@H](C)[C@H](NC(=O)[C@H](CCCN=C(N)N)NC(=O)[C@H](CCCN=C(N)N)NC(=O)[C@H](CC(C)C)NC(=O)[C@H](Cc1ccccc1)NC(=O)[C@H](Cc1ccccc1)NC(=O)CNC(=O)[C@@H](N)Cc1ccc(O)cc1)C(=O)N[C@@H](CCCN=C(N)N)C(=O)N1CCC[C@H]1C(=O)N[C@@H](CCCCN)C(N)=O`, for which the IC50 in the experiment listed under Cavia porcellus [1] turned out to be 0.0011 µM; in [2] it was 0.00089 µM; on Mu-type opioid receptor, 0.0271 µM. Also, the Ratio in experiment [4] was 315; in experiment [5], 30; in [3] it was 1.2.
In the experiment listed under Cavia porcellus [1], `CC[C@H](C)[C@H](NC(=O)[C@H](CCCN=C(N)N)NC(=O)[C@H](CCCN=C(N)N)NC(=O)[C@H](CC(C)C)NC(=O)[C@H](Cc1ccccc1)NC(=O)[C@@H](CCCCN)NC(=O)CNC(=O)[C@@H](N)Cc1ccc(O)cc1)C(=O)N[C@@H](CCCN=C(N)N)C(=O)N1CCC[C@H]1C(=O)N[C@@H](CCCCN)C(N)=O` yielded a 50% inhibitory concentration (IC50) of 21 µM. Moreover, the figures for the Ratio in [4], in [5] and in [3] were 42, 5 and 55, respectively.
For `CC[C@H](C)[C@H](NC(=O)[C@H](CCCN=C(N)N)NC(=O)[C@H](CCCN=C(N)N)NC(=O)[C@H](CC(C)C)NC(=O)[C@H](Cc1ccccc1)NC(=O)[C@@H](NC(=O)CNC(=O)[C@@H](N)Cc1ccc(O)cc1)[C@@H](C)c1c(C)cccc1C)C(=O)N[C@@H](CCCN=C(N)N)C(=O)N1CCC[C@H]1C(=O)N[C@@H](CCCCN)C(N)=O`, the IC50 turned out to be 40.8 µM in the experiment listed under Cavia porcellus [1], 0.113 µM in [2] and 2.8 µM at Mu-type opioid receptor. Further, the Ratio in [3] is 360.
`CC[C@H](C)[C@H](NC(=O)[C@H](CCCN=C(N)N)NC(=O)[C@H](CCCN=C(N)N)NC(=O)[C@H](CC(C)C)NC(=O)[C@H](Cc1ccccc1)NC(=O)[C@@H](CCC(=O)O)NC(=O)CNC(=O)[C@@H](N)Cc1ccc(O)cc1)C(=O)N[C@@H](CCCN=C(N)N)C(=O)N1CCC[C@H]1C(=O)N[C@@H](CCCCN)C(N)=O` gave an IC50 in the experiment listed under Cavia porcellus [1] of 5.7 µM. The Ratio in [4] worked out at 12; in experiment [5] it was 2.3; in experiment [3], 5.
Turning to `CC[C@H](C)[C@H](NC(=O)[C@H](CCCN=C(N)N)NC(=O)[C@H](CCCN=C(N)N)NC(=O)[C@H](CC(C)C)NC(=O)[C@H](Cc1ccccc1)NC(=O)[C@@H](Cc1ccccc1)NC(=O)CNC(=O)[C@@H](N)Cc1ccc(O)cc1)C(=O)N[C@@H](CCCN=C(N)N)C(=O)N1CCC[C@H]1C(=O)N[C@@H](CCCCN)C(N)=O`, the IC50 in the experiment listed under Cavia porcellus [1] came out at 0.37 µM; in experiment [2], 0.0059 µM; on Mu-type opioid receptor, 0.086 µM. In addition, the Ratio worked out at 125 in experiment [4], 15 in experiment [5] and 62 in experiment [3].
As a reminder, the inhibition is how much of the control response was suppressed. The low end stands for little suppression, the high end for strong suppression. As for `CC[C@H](C)[C@H](NC(=O)[C@H](CCCN=C(N)N)NC(=O)[C@H](CCCN=C(N)N)NC(=O)[C@H](CC(C)C)NC(=O)[C@H](Cc1ccccc1)NC(=O)[C@H](CCC(=O)O)NC(=O)CNC(=O)[C@@H](N)Cc1ccc(O)cc1)C(=O)N[C@@H](CCCN=C(N)N)C(=O)N1CCC[C@H]1C(=O)N[C@@H](CCCCN)C(N)=O`, the Ratio is 20 in [4], 44 in [5] and above 200 in experiment [3]. Also, the IC50 in experiment [2] is 0.15 µM; on Mu-type opioid receptor, 6.6 µM. The compound also showed an inhibition at 30 µM in the experiment filed under Cavia porcellus [6] of 48%.
For the compound `CC[C@H](C)[C@H](NC(=O)CNC(=O)[C@@H](N)Cc1ccc(O)cc1)C(=O)N[C@@H](Cc1ccccc1)C(=O)N[C@@H](CC(C)C)C(=O)N[C@@H](CCCN=C(N)N)C(=O)N[C@@H](CCCN=C(N)N)C(=O)N[C@H](C(=O)N[C@@H](CCCN=C(N)N)C(=O)N1CCC[C@H]1C(=O)N[C@@H](CCCCN)C(N)=O)[C@@H](C)CC`, the IC50 came to 0.46 µM in the experiment listed under Cavia porcellus [1], 0.04 µM in experiment [2] and 0.86 µM on Mu-type opioid receptor. For the same compound, the figures for the Ratio in experiment [5] and in [3] were 22 and 12, respectively.
`CC[C@H](C)[C@H](NC(=O)[C@H](CCCN=C(N)N)NC(=O)[C@H](CCCN=C(N)N)NC(=O)[C@H](CC(C)C)NC(=O)[C@H](Cc1ccccc1)NC(=O)[C@@H](CCCN=C(N)N)NC(=O)CNC(=O)[C@@H](N)Cc1ccc(O)cc1)C(=O)N[C@@H](CCCN=C(N)N)C(=O)N1CCC[C@H]1C(=O)N[C@@H](CCCCN)C(N)=O`: the Ratio in [4] was above 260; in [5], 22; in [3] it was above 260.
As to `CC[C@H](C)[C@H](NC(=O)[C@H](CCCN=C(N)N)NC(=O)[C@H](CCCN=C(N)N)NC(=O)[C@H](CC(C)C)NC(=O)[C@H](Cc1ccccc1)NC(=O)[C@@H](Cc1ccc(O)cc1)NC(=O)CNC(=O)[C@@H](N)Cc1ccc(O)cc1)C(=O)N[C@@H](CCCN=C(N)N)C(=O)N1CCC[C@H]1C(=O)N[C@@H](CCCCN)C(N)=O`, the IC50 in experiment [2] was determined as 0.0231 µM; at Mu-type opioid receptor, 0.65 µM. Further, the inhibition at 60 µM in the experiment filed under Cavia porcellus [7] was found to be 41.7%. In addition, in experiment [3], the Ratio is above 2600.
Usually Inhibition stands for the change of the read-out against control, counted positive when it falls. A higher Inhibition goes with a response far below the control. Consider `CC[C@@H](C)[C@@H](NC(=O)CNC(=O)[C@@H](N)Cc1ccc(O)cc1)C(=O)N[C@@H](Cc1ccccc1)C(=O)N[C@@H](CC(C)C)C(=O)N[C@@H](CCCN=C(N)N)C(=O)N[C@@H](CCCN=C(N)N)C(=O)N[C@H](C(=O)N[C@@H](CCCN=C(N)N)C(=O)N1CCC[C@H]1C(=O)N[C@@H](CCCCN)C(N)=O)[C@@H](C)CC`, for which the Ratio in experiment [4] is 260; in experiment [5] it was 19; in experiment [3], above 1100. The IC50 in experiment [2] worked out at 0.055 µM; on Mu-type opioid receptor, 1.03 µM. The compound also came in with an Inhibition in the experiment filed under Cavia porcellus [8] of 5.7%.
In the case of `CC[C@H](C)[C@H](NC(=O)[C@H](CCCN=C(N)N)NC(=O)[C@H](CCCN=C(N)N)NC(=O)[C@H](CC(C)C)NC(=O)[C@H](Cc1ccccc1)NC(=O)[C@H](NC(=O)CNC(=O)[C@@H](N)Cc1ccc(O)cc1)[C@@H](C)c1ccccc1)C(=O)N[C@@H](CCCN=C(N)N)C(=O)N1CCC[C@H]1C(=O)N[C@@H](CCCCN)C(N)=O`, the half-inhibitory concentration (IC50) in the experiment filed under Cavia porcellus [1] is 2.8 µM; in experiment [2], 0.006 µM; at Mu-type opioid receptor it was 0.112 µM. The values for the Ratio in [4], in experiment [5] and in experiment [3] were 112, 20 and 467, respectively.
Take `CC[C@H](C)[C@H](NC(=O)[C@H](CCCN=C(N)N)NC(=O)[C@H](CCCN=C(N)N)NC(=O)[C@H](CC(C)C)NC(=O)[C@H](Cc1ccccc1)NC(=O)[C@H](CCCCN)NC(=O)CNC(=O)[C@@H](N)Cc1ccc(O)cc1)C(=O)N[C@@H](CCCN=C(N)N)C(=O)N1CCC[C@H]1C(=O)N[C@@H](CCCCN)C(N)=O`: the Ratio in [4] was above 330; in experiment [5] it was 31; in experiment [3] it was above 120. Besides, the concentration for half-maximal inhibition (IC50) in [2] amounted to 0.24 µM; on Mu-type opioid receptor, 7.4 µM. In experiment [9], this compound showed an inhibition of 30%. This compound also gave an inhibition at 30 µM in the experiment filed under Cavia porcellus [10] of 15.6%.
For `CC[C@H](C)[C@H](NC(=O)[C@H](CCCN=C(N)N)NC(=O)[C@H](CCCN=C(N)N)NC(=O)[C@H](CC(C)C)NC(=O)[C@H](Cc1ccccc1)NC(=O)[C@@H](NC(=O)CNC(=O)[C@@H](N)Cc1ccc(O)cc1)[C@@H](C)c1ccccc1)C(=O)N[C@@H](CCCN=C(N)N)C(=O)N1CCC[C@H]1C(=O)N[C@@H](CCCCN)C(N)=O`, the 50% inhibitory concentration (IC50) in the experiment filed under Cavia porcellus [1] was determined as 2.19 µM; in experiment [2], 0.121 µM; at Mu-type opioid receptor it was 1.35 µM. In addition, the Ratio in experiment [4] was 13; in experiment [5] it was 11; in [3] it was 18.
`CC[C@H](C)[C@H](NC(=O)[C@H](CCCNC(=N)N)NC(=O)[C@H](CCCNC(=N)N)NC(=O)[C@H](CC(C)C)NC(=O)[C@H](Cc1ccccc1)NC(=O)[C@@H](CCC(=O)O)NC(=O)CNC(=O)[C@@H](N)Cc1ccc(O)cc1)C(=O)N[C@@H](CCCNC(=N)N)C(=O)N1CCC[C@H]1C(=O)N[C@@H](CCCCN)C(N)=O`: the figures for the IC50 (in [2]; on Mu-type opioid receptor) were 1.1 µM and 2.5 µM, respectively.

Source of the values: ChEMBL document CHEMBL1129348, “Effects of modifications of residues in position 3 of dynorphin A(1-11)-NH2 on kappa receptor selectivity and potency” (J Med Chem, 1996).
